From ChEMBL document CHEMBL3576788, “Dual-Mode HDAC Prodrug for Covalent Modification and Subsequent Inhibitor Release” (J Med Chem, 2015)
Numbering of substitutions follows the chain as printed. One block for each compound: values may come before it. The source made the active and inactive calls. The calls are words filed in the database; no cut-off is given here.

Key:
Jurkat [1] = assay: Effect on alpha-actin level in human Jurkat cells at 6 to 20 uM after 4 hrs by Western blot analysis; assay type: ADME, cell-based
Summary of the method: (§1)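 Log-phase HH or Jurkat cells at 70% confluence treated 4 h, harvested, lysed in RIPA with protease inhibitors. Protein normalised by BCA, run on 10% SDS-PAGE and blotted to PVDF. Probed with anti-actin–HRP (plus acetylated-tubulin and tubulin antibodies) and detected by chemiluminescence.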

[2] = Stability in human plasma assessed as compound remaining after 1 hr by HPLC analysis; assay type: ADME, cell-free; conditions: read-out: Stability
Summary of the method: (§2)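 Pooled normal human plasma pre-warmed 2 min at 37 °C, spiked from a 5.0 mM DMSO stock, run in duplicate. Aliquots taken at 0–120 min, quenched with ACN, centrifuged and filtered. Analysed by reverse-phase C18 HPLC; percent parent is peak area relative to the 0 min sample.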

[3] = biological target: T1, Histone deacetylase 8 (Homo sapiens) (UniProt Q9BY41)
T1 sequence (whole entry): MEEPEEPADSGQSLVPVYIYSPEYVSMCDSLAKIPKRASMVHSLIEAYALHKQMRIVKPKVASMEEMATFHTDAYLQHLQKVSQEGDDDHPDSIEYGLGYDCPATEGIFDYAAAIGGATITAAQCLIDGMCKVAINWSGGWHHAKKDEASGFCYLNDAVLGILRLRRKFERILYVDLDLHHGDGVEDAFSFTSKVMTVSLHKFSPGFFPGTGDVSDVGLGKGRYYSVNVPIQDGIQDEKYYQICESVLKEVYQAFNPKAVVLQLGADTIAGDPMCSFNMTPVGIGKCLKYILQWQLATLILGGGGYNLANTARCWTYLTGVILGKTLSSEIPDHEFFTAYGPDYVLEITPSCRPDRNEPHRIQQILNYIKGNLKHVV

[4] = biological target: T2, Histone deacetylase (Homo sapiens) (UniProt Q13547+O15379+Q9UBN7+Q92769+Q9UQL6+Q8WUI4+Q9BY41+Q96DB2+P56524+Q9UKV0+Q969S8); conditions: Jurkat, 6 to 20 uM
Histone deacetylase 8 [5] = biological target: T3, Histone deacetylase 8 (Homo sapiens, UniProt Q9BY41); assay: (§3) Reversible-time dependent inhibition of human wild type HDAC8 by Fluor-de-Lys activity assay; conditions: read-out: Ki(app)
T3 sequence (Q9BY41 whole entry): T1 sequence (whole entry)

[6] = biological target: T1, Histone deacetylase 8 (Homo sapiens); assay: as §3; conditions: TDE = time-dependent effect
HH [7] = assay: Effect on alpha-actin level in human HH cells at 6 to 20 uM after 4 hrs by Western blot analysis; assay type: ADME, cell-based; summary of the method: as §1
[8] = Retention time of the compound in HEPES buffer at pH 7.4 by LC-MS analysis in presence of GSH; assay type: physicochemical
Summary of the method: (§4)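 Compound incubated with GSH (2 mM, 2 equiv) in 50 mM HEPES, pH 7.4, for 2 h at 37 °C. Products resolved by analytical HPLC, with peak identities assigned by LC-MS from retention times.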

[9] = Cytotoxicity against mouse NIH/3T3 cells assessed as cell proliferation after 70 hrs by MTS assay; assay type: ADME, cell-based; conditions: NIH3T3, 70 h
[10] = biological target: T1, Histone deacetylase 8 (Homo sapiens); assay: Binding affinity to human wild type HDAC8 assessed as loss of activity measured with in 0.5 hrs by Fluor-de-Lys activity assay
[11] = Stability in human plasma assessed as compound remaining after 2 hrs by HPLC analysis; assay type: ADME, cell-free; conditions: read-out: Stability; summary of the method: as §2
Histone deacetylase 2 = Histone deacetylase 2 (Homo sapiens, UniProt Q92769); assay: Inhibition of human recombinant HDAC2 using MAZ1600 as fluorogenic substrate measured every 5 mins by optimized homogenous fluorescence based assay
Histone deacetylase 1 = Histone deacetylase 1 (Homo sapiens, UniProt Q13547); assay: Inhibition of human recombinant HDAC1 using MAZ1600 as fluorogenic substrate measured every 5 mins by optimized homogenous fluorescence based assay
[12] = tested on: T4, Histone deacetylase 8 (Homo sapiens), Q9BY41 [C153A]; assay: Time-dependent inhibition of human HDAC8 C153A mutant by Fluor-de-Lys activity assay
T4 sequence (whole entry): T1 sequence (whole entry) with C153A
Summary of the method: (§5)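 Same as the wild-type method, but using the C153A HDAC8 mutant at 2 μM to start the reaction. Zn2+-reconstituted enzyme; 150 μM Fluor-de-Lys substrate with inhibitor at 30 °C, pH 8.0. Time-point aliquots quenched with trypsin/TSA. Product/substrate fluorescence ratio (ex 340, em 450/380 nm) gives progress curves.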

Jurkat [13] = assay: Cytotoxicity against human Jurkat cells assessed as cell proliferation after 70 hrs by MTS assay; assay type: functional, cell-based
[14] = Stability of the compound assessed as trypsin (unknown origin)-mediated drug degradation measured as compound remaining after 2 hrs by biochemical assay; assay type: ADME; conditions: human, read-out: Stability
Histone deacetylase 3 = Histone deacetylase 3 (Homo sapiens, UniProt O15379); assay: Inhibition of human recombinant HDAC3 using MAZ1600 as fluorogenic substrate measured every 5 mins by optimized homogenous fluorescence based assay
[15] = biological target: T1, Histone deacetylase 8 (Homo sapiens); assay: Binding affinity to human wild type HDAC8 assessed as retention time for protein fragment after 60 mins of treatment in presence of trypsin (reference value: 84.5 mins)
Summary of the method: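 Recombinant human WT HDAC8 (1.7 μM) incubated with 12 equiv compound (20 μM) for 60 min at 37 °C. Protein isolated by SDS-PAGE, reduced (DTT, 56 °C) and alkylated (iodoacetamide), trypsin-digested overnight at 37 °C. Peptides separated on C18 with a 5–60% ACN gradient and detected by LC-MS/MS.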

[16] = biological target: T2, Histone deacetylase (Homo sapiens); conditions: HH, 6 to 20 uM
[17] = Aqueous stability in 50 mM HEPES buffer at pH 7.4 by HPLC chromatogram; assay type: physicochemical
Summary of the method: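 Compound in 50 mM HEPES, pH 7.4, analysed by analytical HPLC right after preparation and again after 24 h at 37 °C, with no thiol present. Stability is read from the parent peak.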

[18] = biological target: T5, Protein deacetylase HDAC6 (Homo sapiens, UniProt Q9UBN7); assay: Inhibition of human recombinant HDAC6 using MAZ1600 as fluorogenic substrate measured every 5 mins by optimized homogenous fluorescence based assay
T5 sequence (Q9UBN7 whole entry): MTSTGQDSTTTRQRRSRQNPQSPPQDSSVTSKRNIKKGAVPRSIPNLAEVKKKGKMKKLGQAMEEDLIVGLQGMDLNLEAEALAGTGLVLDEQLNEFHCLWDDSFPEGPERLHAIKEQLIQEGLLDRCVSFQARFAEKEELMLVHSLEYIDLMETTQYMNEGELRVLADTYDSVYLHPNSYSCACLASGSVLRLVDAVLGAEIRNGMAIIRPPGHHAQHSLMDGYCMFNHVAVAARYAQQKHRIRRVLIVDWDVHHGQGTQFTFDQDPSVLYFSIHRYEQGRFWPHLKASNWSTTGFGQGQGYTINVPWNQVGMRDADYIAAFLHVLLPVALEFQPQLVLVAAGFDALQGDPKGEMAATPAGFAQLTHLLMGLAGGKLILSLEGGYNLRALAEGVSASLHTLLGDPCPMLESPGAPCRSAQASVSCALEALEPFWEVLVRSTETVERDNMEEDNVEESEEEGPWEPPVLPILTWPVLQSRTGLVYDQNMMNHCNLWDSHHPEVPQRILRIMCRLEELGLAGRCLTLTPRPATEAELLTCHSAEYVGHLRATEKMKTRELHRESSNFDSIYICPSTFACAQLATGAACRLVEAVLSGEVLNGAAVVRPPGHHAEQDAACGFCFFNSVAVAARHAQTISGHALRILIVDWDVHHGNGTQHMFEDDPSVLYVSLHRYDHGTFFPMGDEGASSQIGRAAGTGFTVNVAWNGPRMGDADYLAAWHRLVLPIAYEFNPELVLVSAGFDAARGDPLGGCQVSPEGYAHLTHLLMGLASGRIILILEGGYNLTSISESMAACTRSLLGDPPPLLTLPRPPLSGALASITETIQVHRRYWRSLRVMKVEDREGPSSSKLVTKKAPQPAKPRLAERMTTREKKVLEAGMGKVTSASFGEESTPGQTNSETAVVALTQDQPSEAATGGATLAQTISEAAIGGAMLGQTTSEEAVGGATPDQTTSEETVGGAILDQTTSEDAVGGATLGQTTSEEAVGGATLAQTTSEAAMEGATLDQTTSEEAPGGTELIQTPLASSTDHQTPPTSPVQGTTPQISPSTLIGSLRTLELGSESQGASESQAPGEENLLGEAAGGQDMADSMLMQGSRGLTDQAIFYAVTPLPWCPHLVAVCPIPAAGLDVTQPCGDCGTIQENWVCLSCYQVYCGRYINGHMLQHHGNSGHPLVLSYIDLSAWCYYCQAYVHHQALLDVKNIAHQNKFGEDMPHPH

Albumin = Albumin (Bos taurus, UniProt P02769); assay: Stability of the compound assessed as bovine serum albumin-mediated drug degradation measured as compound remaining after 2 hrs by biochemical assay; assay type: ADME; conditions: cattle, read-out: Stability
HH [19] = assay: Cytotoxicity against human HH cells assessed as cell proliferation after 70 hrs by MTS assay; assay type: functional, cell-based
Histone deacetylase 8 [20] = biological target: T3, Histone deacetylase 8; assay: Inhibition of human recombinant HDAC8 using MAZ1675 as fluorogenic substrate measured every 5 mins by optimized homogenous fluorescence based assay
[21] = Cytotoxicity against mouse NIH/3T3 cells assessed as cell proliferation at 50 uM after 70 hrs by MTS assay; assay type: cell-based; conditions: nih3t3, 70 h
Summary of the method: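 NIH/3T3 cells in DMEM + 10% FBS, seeded at 5000 cells/well and allowed to attach for 16 h at 37 °C, 5% CO2. Then exposed to compound for 70 h. MTS reagent added for 2 h, absorbance at 490 nm. Triplicate wells, 2–3 trials.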

[22] = biological target: T1, Histone deacetylase 8 (Homo sapiens); assay: Binding affinity to human wild type HDAC8 assessed as loss of activity at 2 to 10 uM by Fluor-de-Lys activity assay
[23] = Prodrug activation assessed as GSH reactivity in HEPES buffer at pH 7.4 by LC-MS analysis; summary of the method: as §4
HH [24] = assay: Cytotoxicity against human HH cells assessed as cell proliferation at 50 uM after 70 hrs by MTS assay; assay type: functional, cell-based
Summary of the method: (§6)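 HH and Jurkat cells in RPMI 1640 + 10% FBS, seeded at 20 000 cells/well. Exposed directly to compound (0.5–128 μM) for 70 h. MTS reagent added for 4 h at 37 °C, absorbance at 490 nm. Each concentration run in triplicate, 2–3 trials.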

[25] = tested on: T4, Histone deacetylase 8 (Homo sapiens), Q9BY41 [C153A]; assay: Binding affinity to human HDAC8 C153A mutant assessed as loss of activity at 2 to 10 uM by Fluor-de-Lys activity assay; summary of the method: as §5
Jurkat [26] = assay: Cytotoxicity against human Jurkat cells assessed as cell proliferation at 50 uM after 70 hrs by MTS assay; assay type: functional, cell-based; summary of the method: as §6
[27] = Retention time of the compound in HEPES buffer treated with SAHA-TAP at pH 7.4 by LC-MS analysis in presence of GSH; assay type: physicochemical; summary of the method: as §4

Sequence of Histone deacetylase 3 (O15379 whole entry, the tested form may be a part): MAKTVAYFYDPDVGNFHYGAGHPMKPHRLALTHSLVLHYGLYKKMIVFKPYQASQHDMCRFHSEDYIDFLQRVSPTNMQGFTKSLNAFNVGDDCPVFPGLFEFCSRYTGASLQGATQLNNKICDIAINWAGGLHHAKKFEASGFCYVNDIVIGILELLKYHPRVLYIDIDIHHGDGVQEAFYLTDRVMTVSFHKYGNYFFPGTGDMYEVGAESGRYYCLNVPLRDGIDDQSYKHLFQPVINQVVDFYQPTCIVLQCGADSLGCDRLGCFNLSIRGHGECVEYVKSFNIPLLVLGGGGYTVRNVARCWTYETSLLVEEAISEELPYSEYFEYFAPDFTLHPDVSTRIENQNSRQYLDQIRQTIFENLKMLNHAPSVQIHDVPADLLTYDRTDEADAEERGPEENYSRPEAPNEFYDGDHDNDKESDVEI
Sequence of Histone deacetylase 2 (Q92769 whole entry): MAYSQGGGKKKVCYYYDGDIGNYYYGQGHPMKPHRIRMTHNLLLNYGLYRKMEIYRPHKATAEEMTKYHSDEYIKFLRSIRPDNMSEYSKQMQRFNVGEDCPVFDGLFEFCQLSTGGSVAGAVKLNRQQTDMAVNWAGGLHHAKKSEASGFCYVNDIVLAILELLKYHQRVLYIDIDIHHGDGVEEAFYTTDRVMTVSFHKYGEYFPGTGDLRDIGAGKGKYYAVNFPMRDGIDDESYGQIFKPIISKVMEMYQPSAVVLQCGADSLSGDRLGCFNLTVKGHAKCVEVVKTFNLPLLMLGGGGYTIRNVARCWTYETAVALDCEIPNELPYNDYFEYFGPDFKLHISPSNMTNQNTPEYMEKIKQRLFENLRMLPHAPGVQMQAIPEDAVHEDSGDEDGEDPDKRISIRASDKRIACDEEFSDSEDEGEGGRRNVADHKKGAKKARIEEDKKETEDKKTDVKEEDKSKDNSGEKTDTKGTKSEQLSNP
Sequence of Histone deacetylase 1 (Q13547 whole entry): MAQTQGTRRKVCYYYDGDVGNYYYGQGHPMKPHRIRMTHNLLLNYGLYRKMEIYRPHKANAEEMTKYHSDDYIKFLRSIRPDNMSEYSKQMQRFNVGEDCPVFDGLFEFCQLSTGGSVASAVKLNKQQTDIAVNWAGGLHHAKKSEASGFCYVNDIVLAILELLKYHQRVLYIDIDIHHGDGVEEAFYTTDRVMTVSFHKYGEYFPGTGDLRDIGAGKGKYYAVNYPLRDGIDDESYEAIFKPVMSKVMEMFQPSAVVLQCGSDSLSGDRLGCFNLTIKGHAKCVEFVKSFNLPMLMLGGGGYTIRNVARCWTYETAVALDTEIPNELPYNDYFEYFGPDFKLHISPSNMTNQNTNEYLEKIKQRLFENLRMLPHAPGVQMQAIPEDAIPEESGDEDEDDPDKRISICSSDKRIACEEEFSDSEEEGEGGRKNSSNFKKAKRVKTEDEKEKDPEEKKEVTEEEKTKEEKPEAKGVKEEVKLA
Sequence of Albumin (P02769 whole entry): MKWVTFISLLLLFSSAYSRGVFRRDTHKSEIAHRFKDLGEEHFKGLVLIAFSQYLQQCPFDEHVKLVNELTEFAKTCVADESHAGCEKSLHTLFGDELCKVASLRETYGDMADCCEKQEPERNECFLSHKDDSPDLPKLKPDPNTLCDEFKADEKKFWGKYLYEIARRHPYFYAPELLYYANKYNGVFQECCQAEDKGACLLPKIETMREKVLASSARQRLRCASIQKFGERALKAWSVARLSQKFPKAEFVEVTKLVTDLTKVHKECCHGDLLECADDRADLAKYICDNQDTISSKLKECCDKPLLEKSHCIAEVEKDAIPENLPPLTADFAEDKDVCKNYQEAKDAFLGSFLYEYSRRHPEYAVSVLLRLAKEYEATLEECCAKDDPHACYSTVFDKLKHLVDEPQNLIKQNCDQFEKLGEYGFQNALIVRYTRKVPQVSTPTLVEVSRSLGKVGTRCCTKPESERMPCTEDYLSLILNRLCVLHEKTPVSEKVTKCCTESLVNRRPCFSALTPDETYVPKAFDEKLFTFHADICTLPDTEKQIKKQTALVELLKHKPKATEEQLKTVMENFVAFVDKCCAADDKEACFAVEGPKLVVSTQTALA

remaining at 1 h [2]: 72% | K1/2 [3]: 8 µM | inhibition [4]: Active | Ki (Histone deacetylase 8 [5]): 7 µM | inhibition [6]: tde | Retention_time [8]: 14.7 min | inhibition [10]: Active | remaining at 2 h [11]: 52% | IC50 (Histone deacetylase 2): 0.255 µM | IC50 (Histone deacetylase 1): 0.371 µM | TDI [12]: inactive | remaining at 2 h [14]: > 95% | IC50 (Histone deacetylase 3): 0.149 µM | Retention time [15]: 88.5 min | inhibition [16]: Active | Stability [17]: > 97% | IC50 [18]: 0.023 µM | remaining at 2 h (Albumin): > 95% | IC50 (Histone deacetylase 8 [20]): 3.84 µM
Structure (SMILES): CC1=C(C)C(=O)C(CONC(=O)CCCCCCC(=O)Nc2ccccc2)=C(C)C1=O
Activity (Jurkat [1]): Non-toxic | Activity (HH [7]): Non-toxic | EC50 [9]: 9.37 µM | EC50 (Jurkat [13]): 6.05 µM | EC50 (HH [19]): 3.38 µM

inhibition [22]: inactive | Activity [23]: Not Active | inhibition [25]: inactive | IC50 (Histone deacetylase 2): > 10 µM | IC50 (Histone deacetylase 1): > 10 µM | IC50 (Histone deacetylase 3): > 10 µM | IC50 [18]: > 10 µM | IC50 (Histone deacetylase 8 [20]): > 10 µM
Structure (SMILES): O=C(CCCCCCC(=O)Nc1ccccc1)NOCc1ccccc1
Activity [21]: Non-toxic | inhibition (HH [24]): inactive | inhibition (Jurkat [26]): inactive

Retention_time [27]: 10.7 min | remaining at 2 h [11]: 55%
Structure (SMILES): O=C(CCCCCCC(=O)Nc1ccccc1)NO [VORINOSTAT]

Retention_time [27]: 10.5 min
Structure (SMILES): C=C1C(=O)C(C)=C(C)C(=O)C1(C)SC[C@H](NC(=O)CC[C@H](N)C(=O)O)C(=O)NCC(=O)O (stereo partly drawn)
